Source: ChEMBL document CHEMBL1151976, “Bioactive sulfated sesterterpene alkaloids and sesterterpene sulfates from the marine sponge Fasciospongia sp” (J Nat Prod, 2009)
pIC50: −log10 of the molar value. In brackets after ≈: the same amount, converted by molar mass. Activity calls are given as the source filed them. The rule behind the calls is not given here.

Tests used:
MCF7 [1] = assay: Cytotoxicity against human MCF7 cells at 20 ug/ml after 72 hrs by SRB assay; format: functional, cell-based
Method in brief: (§1)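 Single-concentration screen at 20 µg/mL. Cells seeded at 10^6 cells/mL in 96-well plates, sample added in 10% DMSO, incubated 72 h at 37 °C. Viability by sulforhodamine B staining, compared with a 0.5% DMSO-treated control.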

LNCaP [2] = assay: Cytotoxicity against human LNCAP cells at 20 ug/ml after 72 hrs by SRB assay; format: functional, cell-based; method in brief: as §1
Lu1 [3] = assay: Cytotoxicity against human Lu1 cells at 20 ug/ml after 72 hrs by SRB assay; format: functional, cell-based; method in brief: as §1
Streptomyces [4] = assay: Antimicrobial activity against Streptomyces 85E assessed as inhibition of hyphae formation at 20 ug/disk after 30 hrs; format: functional; details: read-out: IZ
Method in brief: (§2)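 Streptomyces 85E mycelial fragments spread as a lawn on minimal medium ISP 4 agar. Compounds in MeOH loaded onto 7 mm filter disks, air-dried, placed on plates, incubated 30 °C for 30 h. Read-out: clear or bald (hyphae-free) zone diameter around the disk; >9 mm counted active. Surfactin positive control, MeOH negative control; run in duplicate.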

Streptomyces [5] = assay: Antimicrobial activity against Streptomyces 85E assessed as inhibition of hyphae formation at 10 ug/disk after 30 hrs; format: functional; details: read-out: IZ; method in brief: as §2
Streptomyces [6] = assay: Antimicrobial activity against Streptomyces 85E assessed as inhibition of hyphae formation at 5 ug/disk after 30 hrs; format: functional; details: for zone of inhibition at 5 µg/disc: read-out: IZ; method in brief: as §2
Streptomyces [7] = assay: Antimicrobial activity against Streptomyces 85E assessed as inhibition of hyphae formation at 2.5 ug/disk after 30 hrs; format: functional; method in brief: as §2
HeLa = assay: Cytotoxicity against human HeLa cells after 72 hrs by SRB assay; format: functional, cell-based
MCF7 [8] = assay: Cytotoxicity against human MCF7 cells after 72 hrs by SRB assay; format: functional, cell-based; details: MCF7, 72 h
Method in brief: (§3)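 Cells seeded at 10^6 cells/mL in 96-well plates. Six serial dilutions of sample in 10% DMSO added in triplicate. Incubated 72 h at 37 °C; viability measured by sulforhodamine B staining. IC50 is the concentration giving 50% growth inhibition relative to 0.5% DMSO-treated control, averaged over two independent experiments.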

LNCaP [9] = assay: Cytotoxicity against human LNCAP cells after 72 hrs by SRB assay; format: functional, cell-based; method in brief: as §3
Lu1 [10] = assay: Cytotoxicity against human Lu1 cells after 72 hrs by SRB assay; format: functional, cell-based; details: Lu1, 72 h; method in brief: as §3

C[C@H]1CC[C@H]2C(=CCCC2(C)C)[C@@]1(C)CCC(CCCC1=CCN(CCCCNC(=N)N)C1=O)COS(=O)(=O)O (stereo not given in full) [FASCIOSPONGINE C]
Activity (MCF7 [1]): Not toxic
Activity (LNCaP [2]): Not toxic
Activity (Lu1 [3]): Not toxic
zone of inhibition at 20 µg/disc (Streptomyces [4]): 14 mm
zone of inhibition at 10 µg/disc (Streptomyces [5]): 13 mm
inhibition zone (IZ) (Streptomyces [6]): inactive
inhibition zone (IZ) (Streptomyces [7]): inactive

C[C@H]1CC[C@H]2C(=CCCC2(C)C)[C@@]1(C)CCC(CCCC1=CCN(CCc2c[nH]cn2)C1=O)COS(=O)(=O)O (stereo not given in full) [FASCIOSPONGINE A]
Activity (MCF7 [1]): Not toxic
Activity (LNCaP [2]): Not toxic
Activity (Lu1 [3]): Not toxic
zone of inhibition at 20 µg/disc (Streptomyces [4]): 18 mm
zone of inhibition at 10 µg/disc (Streptomyces [5]): 16 mm
zone of inhibition at 5 µg/disc (Streptomyces [6]): 14 mm
inhibition zone (IZ) (Streptomyces [7]): inactive

C[C@H]1CC[C@H]2C(=CCCC2(C)C)[C@@]1(C)CCC(CCCc1ccoc1)COS(=O)(=O)O (stereo not given in full) [HALISULFATE 7]
Activity (MCF7 [1]): Not toxic
Activity (LNCaP [2]): Not toxic
Activity (Lu1 [3]): Not toxic
IC50 (HeLa): 16 mg/L (≈ 35.3 µM)
zone of inhibition at 20 µg/disc (Streptomyces [4]): 18 mm
zone of inhibition at 10 µg/disc (Streptomyces [5]): 15 mm
inhibition zone (IZ) (Streptomyces [6]): inactive
inhibition zone (IZ) (Streptomyces [7]): inactive

C[C@H]1CC[C@H]2C(=CCCC2(C)C)[C@@]1(C)CCC(CCCC1=CC(=O)N(CCc2c[nH]cn2)C1=O)COS(=O)(=O)O (stereo not given in full) [19-OXOFASCIOSPONGINE A]
pIC50 (MCF7 [8]): 4.87
pIC50 (LNCaP [9]): 4.66
pIC50 (Lu1 [10]): 5.30
zone of inhibition at 20 µg/disc (Streptomyces [4]): 25 mm
zone of inhibition at 10 µg/disc (Streptomyces [5]): 20 mm
zone of inhibition at 5 µg/disc (Streptomyces [6]): 16 mm
zone of inhibition at 2.5 µg/disc (Streptomyces [7]; read-out: IZ): 14 mm

C[C@H]1CC[C@H]2C(=CCCC2(C)C)[C@@]1(C)CCC(CCCC1=CC(=O)OC1O)COS(=O)(=O)O (stereo not given in full)
Activity (MCF7 [1]): Not toxic
Activity (LNCaP [2]): Not toxic
Activity (Lu1 [3]): Not toxic
zone of inhibition at 20 µg/disc (Streptomyces [4]): 19 mm
zone of inhibition at 10 µg/disc (Streptomyces [5]): 13 mm
inhibition zone (IZ) (Streptomyces [6]): inactive
inhibition zone (IZ) (Streptomyces [7]): inactive

C[C@H]1CC[C@H]2C(=CCCC2(C)C)[C@@]1(C)CCC(CCCC1=CC(=O)OC1)COS(=O)(=O)O (stereo not given in full) [HALISULFATE 9]
Activity (MCF7 [1]): Not toxic
Activity (LNCaP [2]): Not toxic
Activity (Lu1 [3]): Not toxic
zone of inhibition at 20 µg/disc (Streptomyces [4]): 16 mm
zone of inhibition at 10 µg/disc (Streptomyces [5]): 14 mm
inhibition zone (IZ) (Streptomyces [6]): inactive
inhibition zone (IZ) (Streptomyces [7]): inactive

C[C@H]1CC[C@H]2C(=CCCC2(C)C)[C@@]1(C)CCC(CCCC1=CC(=O)N(CCc2c[nH]cn2)C1)COS(=O)(=O)O (stereo not given in full) [FASCIOSPONGINE B]
Activity (MCF7 [1]): Not toxic
Activity (LNCaP [2]): Not toxic
Activity (Lu1 [3]): Not toxic
zone of inhibition at 20 µg/disc (Streptomyces [4]): 19 mm
zone of inhibition at 10 µg/disc (Streptomyces [5]): 17 mm
zone of inhibition at 5 µg/disc (Streptomyces [6]): 15 mm
inhibition zone (IZ) (Streptomyces [7]): inactive
